Source: ChEMBL document CHEMBL1154335, “2-(3-Thienyl)-5,6-dihydroxypyrimidine-4-carboxylic acids as inhibitors of HCV NS5B RdRp” (Bioorg Med Chem Lett, 2009)
Several values for one entry are separate records, joined by “and”; a condition that tells them apart may be missing. Equal entries are not always repeated.

How the values were obtained:
Hepatitis C virus [1] = assay: Inhibition of HCV1b Cdelta55 NS5B polymerase; format: functional, organism-based, Hepatitis C virus subtype 1b
Hepatitis C virus [2] = assay: Antiviral activity against Hepatitis C virus subtype 1b infected in human HuH7 cells by replicon assay; format: functional, organism-based, Hepacivirus hominis; details: genotype 1b, Huh-7
Hepatitis C virus [3] = assay: Inhibition of HCV con1 Cdelta55 NS5B polymerase G152E mutant; format: functional, Hepacivirus hominis; details: isolate Con1
Summary of the method: (§1)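 IC50 determined on isolated recombinant NS5B polymerase carrying a single P156S or G152E substitution. These substitutions were identified in replicon colonies selected with […]. Wild-type enzyme was run alongside as the reference.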

Hepatitis C virus [4] = assay: Inhibition of wild type HCV con1 Cdelta55 NS5B polymerase; format: functional, Hepacivirus hominis; details: isolate Con1
Summary of the method: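 Recombinant NS5B truncated by 55 C-terminal residues (ΔC55), genotype 1b HCV; IC50 determined from enzyme inhibition.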

Hepatitis C virus [5] = assay: Inhibition of HCV con1 Cdelta55 NS5B polymerase P156S mutant; format: functional, Hepacivirus hominis; details: isolate Con1; summary of the method: as §1
[6] = Inhibition of HCV3a Cdelta21 NS5B polymerase; design: species or system Hepatitis C virus subtype 3a
Hepatitis C virus [7] = assay: Antiviral activity against Hepatitis C virus subtype 2a infected in human HuH7 cells by replicon assay; format: functional, organism-based, Hepacivirus hominis, genotype 2a, Huh-7
Summary of the method: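 Full-length HCV genotype 2a infectivity assay; EC50 determined.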

[8] = Inhibition of HCV2b Cdelta21 NS5B polymerase; design: species or system Hepatitis C virus subtype 2b
[9] = Metabolic stability in rat assessed as compound turnover at 3 mg/kg, iv; format: ADME, organism-based; design: dose 3 mg/kg, route intravenous; details: in vivo, read-out: Stability
Summary of the method: (§2)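 Rat, single intravenous dose of 3 mg/kg; plasma sampled for half-life, volume of distribution and turnover (clearance).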

[10] = Oral bioavailability in rat at 3 mg/kg; format: ADME, organism-based; details: in vivo
Summary of the method: (§3)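 Rat, oral dose of 3 mg/kg; plasma exposure (AUC) measured and oral bioavailability derived.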

[11] = Bioavailability in intramuscular dosed rat; format: ADME, organism-based; details: in vivo, im
Summary of the method: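 Rat, intramuscular administration; plasma exposure measured to derive bioavailability.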

[12] = Protein binding in rat serum; format: ADME, cell-free; details: read-out: PB
Summary of the method: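 Binding to rat serum proteins measured.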

[13] = AUC in rat plasma at 3 mg/kg, po; format: ADME, organism-based; design: dose 3 mg/kg, route oral; summary of the method: as §3
Hepatitis C virus [14] = assay: Inhibition of HCV2a Cdelta21 NS5B polymerase; format: functional, Hepatitis C virus subtype 2a
[15] = Volume of distribution in rat at 3 mg/kg, iv; format: ADME, organism-based; design: dose 3 mg/kg, route intravenous; details: in vivo; summary of the method: as §2
[16] = Half life in rat plasma at 3 mg/kg, iv; format: ADME, organism-based; design: dose 3 mg/kg, route intravenous; summary of the method: as §2
Hepatitis C virus [17] = assay: Inhibition of HCV1b Cdelta21 NS5B polymerase; format: functional, Hepatitis C virus subtype 1b
[18] = Hepatitis C virus, genotype 2a, Huh-7

| IC50 (Hepatitis C virus [1]) | EC50 (Hepatitis C virus [2]) | SMILES | further results |
| --- | --- | --- | --- |
| 0.873 µM | – | O=C(NCc1ccccc1)Nc1cscc1-c1nc(O)c(O)c(C(=O)O)n1 | – |
| 0.062 µM | 32 µM | O=C(Nc1cscc1-c1nc(O)c(O)c(C(=O)O)n1)NS(=O)(=O)c1ccccc1 | – |
| 30 µM | – | O=C(O)c1nc(-c2ccccc2)nc(O)c1O | – |
| 0.326 µM | – | O=C(Nc1cscc1-c1nc(O)c(O)c(C(=O)O)n1)OCc1ccccc1 | – |
| 2.6 µM | – | O=C(O)c1nc(-c2cccs2)nc(O)c1O | – |
| – | – | O=C(NCc1ccccc1Cl)Nc1ccsc1-c1nc(O)c(O)c(C(=O)O)n1 | IC50 (Hepatitis C virus [3]): 0.8 µM; IC50 (Hepatitis C virus [4]): 0.18 µM; IC50 (Hepatitis C virus [5]): 0.17 µM |
| – | – | Cn1c(-c2cccs2)nc(C(=O)O)c(O)c1=O | IC50 (Hepatitis C virus [3]): 3.2 µM; IC50 (Hepatitis C virus [4]): 4.6 µM; IC50 (Hepatitis C virus [5]): 5.6 µM |
| 0.038 µM | 37 µM | O=C(Nc1cscc1-c1nc(O)c(O)c(C(=O)O)n1)NS(=O)(=O)c1cccc(Br)c1 | – |
| 2.61 µM | – | O=C(Cc1ccccc1Cl)Nc1cscc1-c1nc(O)c(O)c(C(=O)O)n1 | – |
| 0.258 µM | – | O=C(NCc1ccccc1Cl)Nc1cscc1-c1nc(O)c(O)c(C(=O)O)n1 | – |
| 0.047 µM | 16 µM | Cc1ccccc1S(=O)(=O)NC(=O)Nc1cscc1-c1nc(O)c(O)c(C(=O)O)n1 | – |
| 0.085 µM | 26 µM | O=C(Nc1cscc1-c1nc(O)c(O)c(C(=O)O)n1)NS(=O)(=O)c1ccc(Cl)cc1 | – |
| 0.343 µM | – | O=C(Nc1sccc1-c1nc(O)c(O)c(C(=O)O)n1)OCc1ccccc1 | – |
| 8.28 µM | – | CC(C)(C)OC(=O)Nc1cscc1-c1nc(O)c(O)c(C(=O)O)n1 | – |
| 0.012 µM | 2.4 µM | O=C(Nc1cscc1-c1nc(O)c(O)c(C(=O)O)n1)NS(=O)(=O)c1cccc(Cl)c1Cl | EC50 (Hepatitis C virus [7]; [18]): 4.9 µM |
| 0.048 µM | 32 µM | O=C(Nc1cscc1-c1nc(O)c(O)c(C(=O)O)n1)NS(=O)(=O)c1ccc2ccccc2c1 | – |
| 0.078 µM | 2.6 µM | O=C(Nc1cscc1-c1nc(O)c(O)c(C(=O)O)n1)NS(=O)(=O)c1ccccc1Cl | EC50 (Hepatitis C virus [7]; [18]): 6.6 µM |
| 6.15 µM | – | O=C(O)c1nc(-c2ccsc2)nc(O)c1O | – |
| 0.426 µM | – | CS(=O)(=O)NC(=O)Nc1cscc1-c1nc(O)c(O)c(C(=O)O)n1 | – |

| SMILES | IC50 (Hepatitis C virus [1]) | EC50 (Hepatitis C virus [2]) | further results |
| --- | --- | --- | --- |
| O=C(Nc1cscc1-c1nc(O)c(O)c(C(=O)O)n1)NS(=O)(=O)c1ccccc1Br | 0.074 µM | 3.4 µM | IC50 (Hepatitis C virus [3]): 0.4 µM; IC50 (Hepatitis C virus [4]): 0.06 µM; IC50 (Hepatitis C virus [5]): 0.07 µM |
| O=C(Nc1cscc1-c1nc(O)c(O)c(C(=O)O)n1)NS(=O)(=O)c1cccc2ccccc12 | 0.036 µM | 3.6 µM | IC50 [6]: 0.0039 µM; EC50 (Hepatitis C virus [7]; huh-7): 3.7 µM and 9.6 µM; IC50 [8]: 0.0058 µM; IC50 (Hepatitis C virus [3]): 0.3 µM; clearance [9]: 0.012 L/h/kg; bioavailability [10]: 2%; IC50 (Hepatitis C virus [4]): 0.04 µM; bioavailability [11]: 89%; fraction unbound [12]: < 0.01; AUC [13]: 3.3 µM·h; IC50 (Hepatitis C virus [14]): 0.0021 µM; Vd [15]: 0.1 L/kg; half-life [16]: 15 h; IC50 (Hepatitis C virus [17]): 0.0056 µM |
